Test results as given in ChEMBL document CHEMBL1240449, “Tricyclononene carboxamide derivatives as novel anti-HIV-1 agents” (Eur J Med Chem, 2010).

Tests used:
[1] = test system: Human immunodeficiency virus 1; assay: Antiviral activity against R5 tropic HIV1 BaL infected in human CEMx174 5.25M7 cells after 3 days by luciferase assay; assay type: functional, organism-based; conditions: Human immunodeficiency virus 1, BaL, CEMx174 5.25M7, 72 h
Summary of the method: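 Compound at graded concentrations, in triplicate, preincubated with an equal volume of HIV-1 Bal (MOI 0.01) at 37 °C for 30 min. CEMx174 5.25M7 cells (5 × 10⁵/mL; CD4+, CXCR4+, CCR5+) were then added. After overnight culture the medium was replaced. On day 3 the cells were lysed and luciferase activity read. IC50 from percent inhibition by CalcuSyn.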

[2] = Cytotoxicity against human CEMx174 5.25M7 cells after 4 days by XTT assay; assay type: cell-based
Summary of the method: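 Graded compound concentrations added to an equal volume of CEMx174 5.25M7 cells (5 × 10⁵/mL) and incubated 4 days at 37 °C. XTT (1 mg/mL) containing 0.02 mM PMS was added and absorbance read at 450 nm after 4 h. CC50 by CalcuSyn.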

[3] = Selectivity index, CC50 for human CEMx174 5.25M7 cells to IC50 for R5 tropic HIV1 BaL; assay type: functional
Summary of the method: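 Ratio of CC50 (XTT, CEMx174 5.25M7 cells, 4 days) to IC50 (HIV-1 Bal luciferase infection assay, day 3) in the same cell line.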

[4] = target: Human immunodeficiency virus type 1 integrase (Human immunodeficiency virus 1, UniProt Q7ZJM1); assay: Inhibition of HIV1 integrase after 1 hr
Summary of the method: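 Integrase (F185K/C280S IN1-288, expressed in E. coli) assayed in wells coated with a donor DNA duplex substrate. Final read-out by alkaline phosphatase at 405 nm, after PBS-Tween washes and 1% BSA at 37 °C for 40 min. ABPS included as control. IC50 by CalcuSyn.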

[5] = target: Human immunodeficiency virus type 1 reverse transcriptase (Human immunodeficiency virus 1, UniProt Q72547); assay: Inhibition of HIV1 reverse transcriptase after 1 hr by ELISA
Protease = Protease (Human immunodeficiency virus 1, UniProt Q9YQ12); assay: Inhibition of HIV1 recombinant protease
Summary of the method: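 Recombinant HIV-1 protease, purified, in 0.1 mol/L sodium acetate pH 5.0 with 0.9 mol/L NaCl, 1 mmol/L DTT, 1 mmol/L EDTA and a fluorescent peptide substrate. Graded compound concentrations were preincubated in this buffer for 20 min at 37 °C, then enzyme was added to start the reaction. Percent inhibition and IC50 were calculated.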

Chain of Human immunodeficiency virus type 1 integrase (Q7ZJM1 whole entry): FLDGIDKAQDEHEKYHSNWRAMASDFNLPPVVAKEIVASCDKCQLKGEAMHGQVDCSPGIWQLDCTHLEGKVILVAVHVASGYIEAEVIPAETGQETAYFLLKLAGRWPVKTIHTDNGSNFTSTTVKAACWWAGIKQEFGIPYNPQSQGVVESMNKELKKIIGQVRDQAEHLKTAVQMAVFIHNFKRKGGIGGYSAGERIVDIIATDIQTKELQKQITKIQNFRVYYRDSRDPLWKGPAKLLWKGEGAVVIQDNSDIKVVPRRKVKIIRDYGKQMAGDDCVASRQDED
Chain of Protease (Q9YQ12 whole entry): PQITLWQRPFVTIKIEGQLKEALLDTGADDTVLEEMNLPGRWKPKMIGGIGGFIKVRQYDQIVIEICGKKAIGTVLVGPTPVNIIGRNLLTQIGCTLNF

Compound	IC50 ([1]; read-out: IC50)	IC50 ([1]; read-out: pIC50 (converted))	CC50 at 96 h [2]	Selectivity Index [3]	IC50 [4]	IC50 [5]	IC50 (Protease)
O=C(N[C@@H](Cc1ccccc1)C(=O)NN1C(=O)C2C3C=CC(C4CC34)C2C1=O)c1ccccc1 (stereo partly drawn)	89.4 µM	89.3 µM					
Cc1nnc(C(C)C)n1-c1ccc(C(=O)NN2C(=O)C3C4C=CC(C5CC45)C3C2=O)cc1 (stereo not drawn)	> 185 µM		> 185 µM				
O=C(NN1C(=O)[C@@H]2C3C=CC(C4CC43)[C@@H]2C1=O)c1ccc(COc2ccc(F)cc2)cc1 (stereo partly drawn)	31.4 µM	31.5 µM	29.7 µM	0.94			
O=C(NN1C(=O)[C@@H]2C3C=CC(C4CC43)[C@@H]2C1=O)c1ccc(Cn2cnc3ccccc32)cc1 (stereo partly drawn)	0.41 µM	0.41 µM	120 µM	291.68	> 228 µM	> 457 µM	> 114 µM
CCN(Cc1ccc(C(=O)NN2C(=O)[C@@H]3C4C=CC(C5CC54)[C@@H]3C2=O)cc1)c1ccccc1 (stereo partly drawn)	57.2 µM	57.1 µM	57 µM	1			
O=C(Nc1ccccc1)c1ccc(CN2C(=O)C3C4C=CC(C5CC45)C3C2=O)cc1 (stereo not drawn)	5.7 µM	5.7 µM	44 µM	7.72			
O=C(NN1C(=O)[C@@H]2C3C=CC(C4CC43)[C@@H]2C1=O)c1ccc(CN(Cc2ccccc2)c2ccccc2)cc1 (stereo partly drawn)	17.1 µM	17.1 µM	25.5 µM	1.51			
CN(CCCN1C(=O)C2C3C=CC(C4CC34)C2C1=O)Cc1ccccc1 (stereo not drawn)	30.4 µM	30.4 µM	84 µM	2.76			
O=C(N[C@H](C(=O)NN1C(=O)C2C3C=CC(C4CC34)C2C1=O)c1ccccc1)c1ccccc1 (stereo partly drawn)	155 µM	155 µM	> 181 µM	>1.17			
CC(C)CN(Cc1ccc(C(=O)NN2C(=O)[C@@H]3C4C=CC(C5CC54)[C@@H]3C2=O)cc1)c1ccccc1 (stereo partly drawn)	13.2 µM	13.2 µM	32.7 µM	2.48			
O=C(NN1C(=O)[C@@H]2C3C=CC(C4CC43)[C@@H]2C1=O)c1ccc(CN2CCN(c3ccncc3)C2=O)cc1 (stereo partly drawn)	> 165 µM		> 165 µM				
Cc1ccc(-c2ccc3c(c2)C=C(C(=O)Nc2ccc(C[N+](C)(C)C4CCOCC4)cc2)CCC3)cc1.[Cl-]	0.05 µM		7.88 µM	157.6			
O=C(NN1C(=O)[C@@H]2[C@@H]3C=C[C@@H]([C@H]4C[C@@H]34)[C@@H]2C1=O)c1ccc(C(F)(F)F)cc1 [TECOVIRIMAT]	> 200 µM						
O=C(NN1C(=O)[C@@H]2C3C=CC(C4CC43)[C@@H]2C1=O)c1ccc(CNc2cccc(Cl)c2)cc1 (stereo partly drawn)	13.3 µM	13.2 µM	27.8 µM	2.01			
Cc1ccc(C)n1-c1ccc(C(=O)NN2C(=O)C3C4C=CC(C5CC45)C3C2=O)cc1 (stereo not drawn)	7.8 µM	7.8 µM	3.54 µM	0.45			
Cc1cccc(C)c1C(=O)N1CCC(C(=O)NN2C(=O)C3C4C=CC(C5CC45)C3C2=O)CC1 (stereo not drawn)	> 118 µM		> 118 µM				
Cc1nc2ccccc2n1Cc1ccc(C(=O)NN2C(=O)[C@@H]3C4C=CC(C5CC54)[C@@H]3C2=O)cc1 (stereo partly drawn)	1.68 µM	1.68 µM	1.02 µM	0.61			
CN1CCN(Cc2ccc(C(=O)NN3C(=O)[C@@H]4C5C=CC(C6CC65)[C@@H]4C3=O)cc2)CC1 (stereo partly drawn)	82.8 µM	82.8 µM					
O=C1C2C3C=CC(C4CC34)C2C(=O)N1CCC(=O)n1cnc2ccccc21 (stereo not drawn)	> 221 µM		> 221 µM				
